Data on five compounds can be found in PubChem BioAssay AID588836 (Broad Institute, 2011).

Active and inactive are the calls of the source. How the calls were made is not given here.

In the assay the target is Scavenger receptor class B member 1 (Mus musculus) (UniProt Q61009). Nature of the assay: wild-type mSR-BI cholesteryl ester uptake blockade – wild-type cells, scintillation, powder samples, orthogonal assay for SR-BI HDL uptake inhibitor project, late-stage follow-up (AID 588836). Conditions: CHO mSR-BI cells, [3H]cholesteryl ester HDL uptake, at 1 µM, stronger effect = lower value. Summed up: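 Test system – CHO-derived mSR-BI cells lacking LDL receptor, overexpressing murine SR-BI · Incubation – 1 h compound preincubation, then 2 h HDL uptake, 37 °C · Signal – liquid scintillation counting of cell-associated [3H]cholesteryl ester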
Scavenger receptor class B member 1 (Mus musculus), sequence (Q61009 whole entry, looked up): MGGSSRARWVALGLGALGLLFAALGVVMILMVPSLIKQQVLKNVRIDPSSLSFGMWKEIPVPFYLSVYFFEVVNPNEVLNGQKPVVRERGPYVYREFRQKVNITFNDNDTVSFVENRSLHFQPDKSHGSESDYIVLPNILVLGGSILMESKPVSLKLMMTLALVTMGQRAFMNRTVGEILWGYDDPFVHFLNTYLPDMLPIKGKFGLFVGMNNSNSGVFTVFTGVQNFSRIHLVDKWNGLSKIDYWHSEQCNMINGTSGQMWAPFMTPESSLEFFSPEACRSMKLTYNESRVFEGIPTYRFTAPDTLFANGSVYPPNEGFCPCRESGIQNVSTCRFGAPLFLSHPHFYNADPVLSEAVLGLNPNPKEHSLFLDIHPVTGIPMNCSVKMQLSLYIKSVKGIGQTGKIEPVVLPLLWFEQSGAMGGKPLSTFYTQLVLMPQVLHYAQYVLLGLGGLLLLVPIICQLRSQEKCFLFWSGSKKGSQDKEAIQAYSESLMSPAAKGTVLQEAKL
For the compound `COc1ccc(-c2nnn(CC(=O)N(C3CCCCC3)C(C)C(=O)NC3CCCC3)n2)cc1OC` (stereo not given), the HDL cholesterol uptake is 48.9%.

With `CCOC(=O)N1CCC(NC(=O)c2ccc3c(c2)N(Cc2ccc(F)cc2)CCS3)CC1`, the HDL cholesterol uptake is 45.9%.

Consider `CCC(=O)N1CCc2cc(-c3csc(NC(=O)c4ccco4)n3)ccc21`, for which the HDL cholesterol uptake was 52.6%.

Turning to `O=C(Nc1ccc(Cl)cc1C(=O)c1ccc(Cl)cc1)c1cc(Br)ccc1NS(=O)(=O)c1ccc(Cl)cc1`, the HDL cholesterol uptake is 85.2% (inactive).

For `Cc1ccc2oc(-c3cccc(NC(=O)c4cc(-n5cnnc5)ccc4Cl)c3)nc2c1`, the HDL cholesterol uptake is 54.8%.
